Activity calls are given as the source filed them. No cut-off for these calls is given here.
What was measured:
[1] = target: T1, Proteasome subunit beta type-9 (Homo sapiens) (UniProt P28065); test: Inhibition of human 20S immunoproteasome beta 1 subunit assessed as inhibition of BMV037 probe labeling at 1 to 10 uM incubated for 1 hr by SDS-PAGE analysis; details: dose 1-10 µM
T1 sequence (whole entry): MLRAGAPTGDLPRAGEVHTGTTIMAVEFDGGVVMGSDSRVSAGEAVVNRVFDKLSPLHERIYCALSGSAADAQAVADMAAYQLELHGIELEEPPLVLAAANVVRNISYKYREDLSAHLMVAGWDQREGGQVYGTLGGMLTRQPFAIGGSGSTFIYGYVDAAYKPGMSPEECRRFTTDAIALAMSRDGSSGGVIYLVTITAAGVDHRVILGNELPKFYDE
Method in brief: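 Purified human immuno-20S (20 nM) was incubated with compound at 37°C for 1 h, then labelled with 10 µM BMV037 at 37°C for 2 h. Samples were run on 4-12% Bis-Tris gel with MES buffer, and active subunits were visualised by Cy5 fluorescence.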

[2] = system: Plasmodium falciparum 3D7; test: Inhibition of 20S proteasome beta 2 subunit in bortezomib-resistant Plasmodium falciparum 3D7 assessed as inhibition of BMV037 probe labeling at 1 to 10 uM incubated for 1 hr by SDS-PAGE analysis; details: dose 1-10 µM
[3] = system: Plasmodium falciparum 3D7; test: Inhibition of 20S proteasome beta 5 subunit from bortezomib resistant Plasmodium falciparum 3D7 trophozoite infected erythrocytes assessed as inhibition of BMV037 probe labeling at 1 to 10 uM incubated for 1 hr by SDS-PAGE analysis; details: dose 1-10 µM
[4] = target: T2, Proteasome Macropain subunit MB1 (Homo sapiens) (UniProt P28074); test: Inhibition of human 20S constitutive proteasome beta 5 subunit assessed as inhibition of BMV037 probe labeling at 1 uM incubated for 1 hr by SDS-PAGE analysis
T2 sequence (whole entry): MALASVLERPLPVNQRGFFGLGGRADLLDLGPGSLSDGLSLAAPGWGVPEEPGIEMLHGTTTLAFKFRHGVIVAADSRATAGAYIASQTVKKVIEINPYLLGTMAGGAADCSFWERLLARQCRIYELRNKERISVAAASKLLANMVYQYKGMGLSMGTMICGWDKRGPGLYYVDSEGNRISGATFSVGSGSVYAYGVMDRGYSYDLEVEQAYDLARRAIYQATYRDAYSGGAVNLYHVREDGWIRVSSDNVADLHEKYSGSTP
Method in brief: (§1)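 Purified human constitutive 20S (20 nM) was treated with compound at 37°C for 1 h, then labelled with 10 µM BMV037 at 37°C for 2 h. Samples were run on 10% Bis-Tris gel with MOPS buffer, and active subunits were detected by Cy5 fluorescence scan.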

[5] = target: T3, Proteasome component C5 (Homo sapiens) (UniProt P20618); test: Inhibition of human 20S constitutive proteasome beta 1 subunit assessed as inhibition of BMV037 probe labeling at 1 to 10 uM incubated for 1 hr by SDS-PAGE analysis; details: dose 1-10 µM; method in brief: as §1
T3 sequence (whole entry): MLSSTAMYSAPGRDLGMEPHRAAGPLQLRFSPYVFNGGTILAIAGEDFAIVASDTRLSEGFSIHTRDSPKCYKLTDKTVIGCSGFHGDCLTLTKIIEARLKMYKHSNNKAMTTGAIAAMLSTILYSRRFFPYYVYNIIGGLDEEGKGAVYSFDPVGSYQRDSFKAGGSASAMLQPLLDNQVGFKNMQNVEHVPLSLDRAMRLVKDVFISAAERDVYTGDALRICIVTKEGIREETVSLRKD

[6] = target: T2, Proteasome Macropain subunit MB1 (Homo sapiens); test: Inhibition of human 20S constitutive proteasome beta 5 subunit assessed as inhibition of BMV037 probe labeling at 1 to 10 uM incubated for 1 hr by SDS-PAGE analysis; details: dose 1-10 µM; method in brief: as §1
[7] = target: T4, Proteasome subunit beta type-9 (Homo sapiens, UniProt P28065); test: Inhibition of human 20S immunoproteasome beta 1 subunit caspase-like activity using fluorogenic peptide Ac-nLPnLD-AMC as substrate in presence of PA28alpha incubated for 1 to 2 hrs by fluorescence microplate reader assay
T4 sequence (P28065 whole entry): T1 sequence (whole entry)

[8] = target: T5, Proteasome subunit beta type-7 (Homo sapiens, UniProt Q99436); test: Inhibition of human 20S constitutive proteasome beta 2 subunit trypsin-like activity using fluorogenic peptide Ac-WLR-AMC as substrate in presence of PA28alpha incubated for 1 to 2 hrs by fluorescence microplate reader assay
T5 sequence (Q99436 whole entry): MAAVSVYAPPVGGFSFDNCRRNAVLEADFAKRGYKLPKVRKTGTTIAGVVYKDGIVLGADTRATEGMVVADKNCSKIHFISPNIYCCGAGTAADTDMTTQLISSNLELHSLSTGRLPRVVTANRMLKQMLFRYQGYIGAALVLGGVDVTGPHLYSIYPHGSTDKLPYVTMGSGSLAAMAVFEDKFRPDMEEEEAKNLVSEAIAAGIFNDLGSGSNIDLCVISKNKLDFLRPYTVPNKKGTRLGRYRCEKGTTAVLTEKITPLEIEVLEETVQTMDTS

[9] = system: Plasmodium falciparum 3D7; test: Inhibition of 20S proteasome beta 2 subunit from bortezomib resistant Plasmodium falciparum 3D7 trophozoite infected erythrocytes assessed as inhibition of BMV037 probe labeling at 1 to 10 uM incubated for 1 hr by SDS-PAGE analysis; details: dose 1-10 µM
[10] = target: T2, Proteasome Macropain subunit MB1 (Homo sapiens); test: Inhibition of human 20S constitutive proteasome beta 5 subunit assessed as inhibition of BMV037 probe labeling at 10 uM incubated for 1 hr by SDS-PAGE analysis; method in brief: as §1
Plasmodium falciparum [11] = test: Synergistic antiplasmodial activity against DHA-resistant and sorbitol synchronized ring stage forms of Plasmodium falciparum Cam3.II^R539T expressing K13 mutant assessed as reduction in parasitemia incubated for 3 hrs in presence of DHA by pulse exposure based Syto-61 staining dye based flow cytometry analysis; type: functional, organism-based
Plasmodium falciparum [12] = test: Inhibition of proteasome in Plasmodium falciparum trophozoite stage transfected with GFP-DD assessed as reduction in GFP-DD fusion protein degradation at 0.2 to 0.5 uM incubated for 3 hrs in absence of Shield-1 by Western blot analysis; details: dose 0.2-0.5 µM
Method in brief: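 GFP-DD reporter parasites were held in Shield-1 for 24 h, then washed out. Trophozoites at 5% hematocrit and 5% parasitemia were exposed to compound for 3 h at 37°C. Saponin-isolated parasites were lysed and blotted with anti-GFP (1:1000), with anti-PfBiP as loading control. Representative of four independent experiments.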

[13] = target: T6, Proteasome Macropain subunit MB1 (Homo sapiens, UniProt P28074); test: Binding affinity to human 20S constitutive proteasome beta 5 subunit assessed as equilibrium constant using fluorogenic peptide Ac-WLA-AMC as substrate in presence of PA28alpha by fluorescence based microplate reader assay
T6 sequence (P28074 whole entry): T2 sequence (whole entry)

[14] = target: Proteasome Macropain subunit (Homo sapiens) (UniProt P49721); test: Binding affinity to human 20S constitutive proteasome beta 2 subunit assessed as half-life using fluorogenic peptide Ac-WLR-AMC as substrate in presence of PA28alpha by fluorescence based microplate reader assay
Proteasome Macropain subunit (Homo sapiens), sequence (P49721 whole entry): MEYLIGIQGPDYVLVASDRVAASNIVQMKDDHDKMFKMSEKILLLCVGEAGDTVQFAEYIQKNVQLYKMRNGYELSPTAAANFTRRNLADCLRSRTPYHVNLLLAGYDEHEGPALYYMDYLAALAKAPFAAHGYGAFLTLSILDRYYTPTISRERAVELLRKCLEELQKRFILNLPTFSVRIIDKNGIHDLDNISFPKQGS

[15] = target: T2, Proteasome Macropain subunit MB1 (Homo sapiens); test: Binding affinity to human 20S constitutive proteasome beta 5 subunit assessed as half-life using fluorogenic peptide Ac-WLA-AMC as substrate in presence of PA28alpha by fluorescence based microplate reader assay
Plasmodium falciparum [16] = test: Binding affinity to Plasmodium falciparum 20S proteasome beta 5 subunit assessed as half-life using fluorogenic peptide Ac-WLA-AMC as substrate in presence of PA28alpha by fluorescence based microplate reader assay

SMILES | inhibition [1] | inhibition [2] | inhibition [3] | inhibition [4] | inhibition [5] | inhibition [6] | IC50 [7] [nM] | IC50 [8] [nM] | inhibition [9] | inhibition [10] | Activity (Plasmodium falciparum [11]) | inhibition (Plasmodium falciparum [12]) | Ki [13] [nM] | T1/2 [14] [min] | T1/2 [15] [h] | T1/2 (Plasmodium falciparum [16]) [h]
Cc1ccc(S(=O)(=O)N[C@@H](CC(=O)NCC(C)(C)C)C(=O)N[C@@H](Cc2ccccc2)C(=O)N[C@@H](CC(C)C)B(O)O)cc1 | Active | Active | Active | inactive | Active | Active | 29 | 440 | Active | – | – | – | – | – | – | –
CC(=O)N1CCC[C@@H]1C(=O)N[C@@H](C)C(=O)N[C@@H](Cc1ccccc1)B(O)O | – | – | Active | – | – | – | 8 | > 10000 | – | inactive | Active | Active | – | – | – | –
CC(C)C[C@H](NC(=O)[C@H](Cc1ccccc1)NC(=O)Cc1ccc(O)cc1)B(O)O | Active | Active | – | – | Active | Active | 5 | 680 | Active | – | Active | – | 0.13 | 2 | 1.77 | 1.08

Reference: ChEMBL document CHEMBL4680111, “Target Validation and Identification of Novel Boronate Inhibitors of the Plasmodium falciparum Proteasome” (J Med Chem, 2018)
